MrgX1 agonist – agonists of human MrgX1 receptor, primary screen, HEK293 cells, Fluo-4 calcium flux; Mas-related G-protein coupled receptor member X1 (Homo sapiens), Q96LB2; Fluo-4 calcium fluorescence, agonist mode; hits give high values; B-score at 10 µM; actives 0.44% (n = 310,000);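 active means calcium response B-score plate-corrected fluorescence ratio at least 3 library SD, with starting fluorescence B-score inside 5 SD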
Target sequence (Q96LB2 whole entry, looked up): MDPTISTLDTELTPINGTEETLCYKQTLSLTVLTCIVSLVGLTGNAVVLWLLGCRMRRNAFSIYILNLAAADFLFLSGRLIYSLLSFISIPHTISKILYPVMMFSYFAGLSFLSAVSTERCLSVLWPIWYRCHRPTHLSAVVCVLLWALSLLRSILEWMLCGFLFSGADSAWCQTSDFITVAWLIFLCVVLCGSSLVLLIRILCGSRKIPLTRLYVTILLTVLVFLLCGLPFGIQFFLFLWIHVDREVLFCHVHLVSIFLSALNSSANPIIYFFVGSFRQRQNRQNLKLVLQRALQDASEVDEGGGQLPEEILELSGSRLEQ
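System: HEK293 cells stably expressing human MrgX1 receptor; Dosing: test compound in the initial addition of three; Schedule: overnight plating, then 30 min 37 °C plus 30 min room-temperature dye loading; Detection: kinetic calcium dye fluorescence, Fluo-4 NW; Controls: per-plate positive and negative controls for Z′ factor.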
MrgX1 PAM – positive allosteric modulators of MrgX1, primary screen, HEK293 cells, Fluo-4 calcium flux; Mas-related G-protein coupled receptor member X1 (Homo sapiens), Q96LB2; FDSS; hits give high values; B-score at 10 µM; actives 0.63% (n = 310,000);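 active means plate-corrected calcium response at least 3 library SD above typical, normal starting fluorescence, not activating the receptor alone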;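 further: compound read alongside a low EC10 to EC30 dose of BAM8-22 agonist; peak minus trough fluorescence over baseline measured at the second addition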
MrgX1 antag – antagonists of human MrgX1 receptor, primary screen, HEK293 cells, Fluo-4 calcium flux. Mas-related G-protein coupled receptor member X1 (Homo sapiens), Q96LB2. BAM8-22 antagonism; hits give low values. B-score at 10 µM. actives 1.3% (n = 310,000);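 active means calcium-response B-score plate-corrected more than 3 library SD below zero, starting fluorescence within 5 deviations, no agonist response on first addition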;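 further: peak minus trough fluorescence over baseline after final BAM8-22 challenge near maximal dose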
RGS4 block – RGS4 inhibitors, primary screen, cell-based, HEK293 M3R inducible RGS4, calcium flux; actives 0.45% (n = 310,000); Fluo-4 calcium flux; hits give high values; triggered by carbachol at its EC20; B-score at 10 µM;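 active means B-score, a plate-corrected calcium signal, over three deviations above library mean, with baseline fluorescence within five deviations of library mean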;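 further: RGS4 expression induced by doxycycline in cells with stable M3 receptor; B-score is computed from the integrated fluorescence ratio over baseline after carbachol; higher B-score means a larger calcium signal and so more RGS4 inhibition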
Target sequence (P49798 whole entry, looked up): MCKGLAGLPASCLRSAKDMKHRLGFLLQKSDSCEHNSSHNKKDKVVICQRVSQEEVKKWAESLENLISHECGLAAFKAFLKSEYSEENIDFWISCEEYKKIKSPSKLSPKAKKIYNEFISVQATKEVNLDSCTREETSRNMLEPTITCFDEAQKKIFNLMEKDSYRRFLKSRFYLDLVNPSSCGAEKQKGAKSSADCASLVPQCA
RGS4 pot – RGS4 potentiators or activators, primary screen, cell-based, HEK293 M3R inducible RGS4, calcium flux; actives 0.92% (n = 310,000); carbachol calcium flux Fluo4; hits give low values; B-score at 10 µM; AID 463111, 2010;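 active means B-score of the integrated calcium signal more than 4 SD below the library mean, with starting fluorescence not abnormally high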;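 further: negative B-score means reduced calcium response which marks RGS4 activation or potentiation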
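Reagent: ECmax carbachol challenge; Test system: M3R-expressing HEK293 line, RGS4 induced by doxycycline; Schedule: overnight RGS4 induction, 30 min dye load 37 °C, 20 min compound RT; Detection: calcium dye Fluo4 fluorescence; Read-out: Agonist-evoked peak-minus-minimum fluorescence over baseline, integrated ratio, B score.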
MrgX1 allo conf – MrgX1 positive allosteric modulators, duplicate retest, confirmation, HEK293 cells, Fluo-4 calcium flux; actives 13% (n = 1,200); activation (ratio percentage), % at 10 µM; Fluo-4 calcium fluorescence, FDSS; shares compounds with MrgX1 PAM; AID 602413, 2012;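 active means ratio at least 3 SD above the weak peptide control, stable starting fluorescence, no direct agonism earlier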;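 further: compound followed by low BAM8-22 agonist challenge near EC20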
MrgX1 ant reconf – MrgX1 receptor antagonists, duplicate retest, confirmation, HEK293 cells, Fluo-4 calcium flux; actives 19% (n = 2,300); remaining BAM8-22 calcium response % of control (hits give low values), % at 10 µM; BAM8-22 calcium flux; hits give low values; shares compounds with MrgX1 antag; AID 602420, 2012;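 active means remaining agonist calcium response no higher than 100% minus 3 SD of agonist-only control wells, with starting fluorescence near control levels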;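 further: agonist BAM8-22 given at a near maximal EC90 to ECmax level; peak minus minimum fluorescence divided by baseline after agonist addition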
HEK293 Ca flux – nonspecific calcium signal in parental HEK293, confirmation, counter-screen for MrgX1 antagonist project, parental HEK293 cells, Fluo-4 calcium flux; shares compounds with MrgX1 antag; Fluo-4 calcium fluorescence, FDSS; fluorescence ratio F(max-min)/F0 at 10 µM; actives 2% (n = 4,000); AID 624111, 2012;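 active means duplicate-averaged calcium fluorescence ratio at least three times the standard deviation of buffer wells, a nonspecific response in parental cells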
HEK293 Ca counter – calcium response in parental HEK293 cells, primary screen, counter-screen for MrgX1 allosteric activator project, cell-based, Fluo-4 calcium flux, duplicate. shares compounds with MrgX1 antag. Fluo-4 fluorescence ratio; hits give high values. fluorescence ratio F(max-min)/F0 at 10 µM. actives 0.4% (n = 4,000);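 active means calcium fluorescence ratio, averaged over duplicates, at least 3 SD of the buffer-well ratio, meaning a nonspecific response in receptor-free cells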;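 further: untransfected parental HEK293 lacking MrgX1 used as counterscreen for MrgX1 allosteric activators; fluorescence change taken during the second addition on a kinetic imager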
HEK293 Ca cntr2 – calcium response in parental HEK293 cells, primary screen, counter-screen for MrgX1 agonist project, cell-based, Fluo-4 calcium flux, duplicate, agonist mode | shares compounds with MrgX1 antag | Fluo-4 calcium fluorescence (FDSS); hits give high values | fluorescence ratio F(max-min)/F0 at 10 µM | actives 8.7% (n = 4,000);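 active means calcium fluorescence ratio at least three times the spread of buffer wells, meaning a non-specific response in parental cells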
Starred values were filed as active, the others as inactive. Hits are enriched below; roughly 3.5% of the tested compounds scored in any of these assays.

For COc1cc([N+](=O)[O-])ccc1NC(=O)CSc1nncn1-c1cccnc1 the results were MrgX1 agonist inactive, MrgX1 PAM inactive, MrgX1 antag inactive, RGS4 block inactive and RGS4 pot inactive.
Screening Cc1cnc(C(=O)Nc2cc(F)ccc2C)cn1 returned MrgX1 agonist inactive, MrgX1 PAM inactive, MrgX1 antag inactive, RGS4 block inactive and RGS4 pot inactive.
For CCC1CCCCN1C(=O)CSc1nc(N)c(NC(=O)c2ccc(OC)c(OC)c2)c(=O)[nH]1 (stereo not given) the results were MrgX1 agonist inactive, MrgX1 PAM inactive, MrgX1 antag inactive, RGS4 block inactive and RGS4 pot inactive.
COc1ccc(-c2[nH]ncc2-c2ccc(Cl)cc2)c(O)c1 was read as MrgX1 agonist inactive, MrgX1 PAM 6.71*, MrgX1 antag inactive, RGS4 block inactive, RGS4 pot inactive, MrgX1 allo conf 26.6%*, HEK293 Ca flux inactive, HEK293 Ca counter inactive and HEK293 Ca cntr2 inactive.
Screening Nc1nc(Cl)nc(N(c2ccccc2)c2ccccc2)n1 returned MrgX1 agonist inactive, MrgX1 PAM inactive, MrgX1 antag inactive, RGS4 block inactive and RGS4 pot inactive.
For COc1cc([N+](=O)[O-])ccc1NC(=O)CCCOc1cc(C)ccc1C the results were MrgX1 agonist inactive, MrgX1 PAM inactive, MrgX1 antag inactive, RGS4 block inactive and RGS4 pot inactive.
O=C(COc1ccccc1)Nc1nnc(-c2ccccc2Cl)o1 was read as MrgX1 agonist inactive, MrgX1 PAM inactive, MrgX1 antag -7.89*, RGS4 block inactive, RGS4 pot inactive, MrgX1 ant reconf inactive, HEK293 Ca flux inactive, HEK293 Ca counter inactive and HEK293 Ca cntr2 inactive.
Cc1ccccc1OCC(=O)Nc1ccccc1N1CCOCC1 was read as MrgX1 agonist inactive, MrgX1 PAM 6.83*, MrgX1 antag inactive, RGS4 block inactive, RGS4 pot inactive, MrgX1 allo conf inactive, HEK293 Ca flux inactive, HEK293 Ca counter inactive and HEK293 Ca cntr2 inactive.
Screening CC(C)(CNC(=O)c1cc2ccccc2o1)N1CCOCC1 returned MrgX1 agonist inactive, MrgX1 PAM inactive, MrgX1 antag -4.54*, RGS4 block inactive, RGS4 pot inactive, MrgX1 ant reconf inactive, HEK293 Ca flux inactive, HEK293 Ca counter inactive and HEK293 Ca cntr2 inactive.
For O=C(COc1ccccc1)Nc1ccccc1N1CCN(c2ccccc2)CC1 the results were MrgX1 agonist inactive, MrgX1 PAM 13.3*, MrgX1 antag inactive, RGS4 block inactive, RGS4 pot inactive, MrgX1 allo conf inactive, HEK293 Ca flux inactive, HEK293 Ca counter inactive and HEK293 Ca cntr2 inactive.
For Cc1cc(OCC(=O)Nc2ccccc2N2CCCC2)ccc1C(C)C the results were MrgX1 agonist inactive, MrgX1 PAM 22.2*, MrgX1 antag inactive, RGS4 block inactive, RGS4 pot inactive, MrgX1 allo conf 13.1%*, HEK293 Ca flux inactive, HEK293 Ca counter inactive and HEK293 Ca cntr2 inactive.
CCCNC(=O)OCC12CC3CC(CC(C3)C1)C2 was read as MrgX1 agonist inactive, MrgX1 PAM 9.66*, MrgX1 antag inactive, RGS4 block inactive, RGS4 pot inactive, MrgX1 allo conf inactive, HEK293 Ca flux inactive, HEK293 Ca counter inactive and HEK293 Ca cntr2 inactive.
Screening COc1ccc(C2=NN(CC(=O)Nc3cc(C)ccc3C)C(=O)CC2)cc1 returned MrgX1 agonist inactive, MrgX1 PAM inactive, MrgX1 antag inactive, RGS4 block inactive and RGS4 pot inactive.
COc1ccccc1/C=C1\SC(=S)N(CCC(=O)NCCc2ccc(O)cc2)C1=O was read as MrgX1 agonist inactive, MrgX1 PAM inactive, MrgX1 antag inactive, RGS4 block inactive and RGS4 pot inactive.
For CNc1nc(Nc2ccc(C(C)=O)cc2)nc(OC(C(F)(F)F)C(F)(F)F)n1 the results were MrgX1 agonist inactive, MrgX1 PAM 8.59*, MrgX1 antag inactive, RGS4 block inactive, RGS4 pot inactive, MrgX1 allo conf inactive, HEK293 Ca flux inactive, HEK293 Ca counter inactive and HEK293 Ca cntr2 inactive.
COc1ccccc1-n1cc(-c2ccccc2)c2c(=S)nc[nH]c21 was read as MrgX1 agonist inactive, MrgX1 PAM 16.4*, MrgX1 antag inactive, RGS4 block inactive, RGS4 pot inactive, MrgX1 allo conf inactive, HEK293 Ca flux inactive, HEK293 Ca counter inactive and HEK293 Ca cntr2 inactive.
For O=C(c1cc2nc(-c3ccc(F)cc3)cc(C(F)(F)F)n2n1)N1CCCCC1c1cccnc1 (stereo not given) the results were MrgX1 agonist inactive, MrgX1 PAM 7.1*, MrgX1 antag inactive, RGS4 block inactive, RGS4 pot inactive, MrgX1 allo conf inactive, HEK293 Ca flux inactive, HEK293 Ca counter inactive and HEK293 Ca cntr2 inactive.
`Cc1csc(NC(=O)c2cncc(Br)c2)n1` gave MrgX1 agonist inactive, MrgX1 PAM 15.1*, MrgX1 antag inactive, RGS4 block inactive, RGS4 pot inactive, MrgX1 allo conf inactive, HEK293 Ca flux inactive, HEK293 Ca counter inactive and HEK293 Ca cntr2 inactive.

High-throughput results as filed in PubChem BioAssay.
